Reference: PubChem BioAssay
The source made the active and inactive calls.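 The calls were made as follows, unless noted: active = inhibition of the reporter signal at or above 50%; inactive = inhibition below 50%.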

Key:
[1] = inhibitors of TNFa-induced NFkB p65 translocation, primary screen, imaging, HUVEC, MLSMR starter and 10KST1 sets (AID 438;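 active = inhibition above 20% together with a positive visual image hit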;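 also: compound added about 3h40 before a 20 min TNFalpha stimulation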;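 as to inhibition: signal is the nuclear over cytoplasmic p65 intensity ratio per well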); conditions: HUVEC TNFa-induced p65 nuclear translocation; cell count: measured here: nuclei count (cytotoxicity indicator), at 2.08 µM; inhibition: at 2 µM, stronger effect = higher value, 0% TNFa-plus-vehicle, 100% no-TNFa wells
[2] = reduction of polyQ htt aggregates in cells – imaging, exon1htt(103Q)mCFP cells, high-content imaging, primary screen (AID 483;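 active = visual image review flags a hit and inhibition of aggregation exceeds 20%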;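 also: compound exposure lasted 3 days before fixation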;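 as to nuclei count: percent of the per-plate median nuclei count of sample wells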); conditions: exon1htt(103Q)mCFP cell line, aggregate imaging, at 2 µM; inhibition of aggregation: stronger effect = higher value; nuclei count: measured here: cell count, toxicity
[3] = endothelial E-selectin expression blockers – imaging, HUVEC, immunofluorescence, MLSMR starter and 10KST1 sets, primary screen (AID 487;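 active = visually confirmed hit in the image check and inhibition above 20%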;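 as to inhibition: signal is fraction of cell area covered by stained E-selectin grains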;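 as to nuclei count: 100% = median nuclei count of all wells on the same plate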); conditions: HUVEC TNFalpha-induced E-selectin immunofluorescence imaging, at 2 µM; inhibition: stronger effect = higher value; nuclei count: measured here: cell number, toxicity
[4] = biological target: Voltage-gated potassium channel subunit beta-2 (Rattus norvegicus) (UniProt P62483); assay: inhibitors of rat Kvbeta2 reductase activity – biochemical, NADPH fluorescence, primary screen (AID 622;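 active = fluorescence slope higher than the sample average by over 3 SD, cut at about -0.22 in these data, passing the limit was not always enough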;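 also: slope of raw intensity against log time taken from 70 to 1610 s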); conditions: recombinant KvBeta, 4-cyanobenzaldehyde reduction, at 10 µM, stronger effect = higher value
[5] = biological target: Voltage-gated potassium channel subunit beta-2 (Rattus norvegicus) (UniProt P62483); assay: enhancers of rat Kvbeta2 NADPH turnover – biochemical, NADPH fluorescence, primary screen (AID 623;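 active = NADPH fluorescence slope more negative than the mean of all samples by about 3 SD, 99.7% confidence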;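 also: fluorescence intensity change per second fitted from 20 to 320 s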); conditions: Recombinant KvBeta, NADPH fluorescence decrease slope, 10 min; at 10 µM; stronger effect = lower value
[6] = biological target: Muscarinic acetylcholine receptor M4 (Homo sapiens) (UniProt P08173); assay: M4-linked GIRK flux change, two-sided – cell-based, HEK293 M4/GIRK, thallium flux, BTC-AM, M4 allosteric agonist project, primary screen (AID 625;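 active = fluorescence slope after compound addition differing from the mean of all tested samples at 99.7% confidence, mostly higher but some lower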;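 also: thallium influx through GIRK channels coupled to M4 in HEK293 cells with BTC-AM dye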); conditions: at 10 µM, actives lie on both sides
In short: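 System: HEK293 cells with M4 receptor and GIRK channels | Incubation: Cells overnight at 37 °C, BTC-AM loading 1 h, reads 2 min total | Technique: Kinetic BTC-AM fluorescence sampled at 1 Hz, 10 s pre-addition baseline | Measure: Post-addition slope, 15–24 s, of baseline-normalized fluorescence | Control set: Carbachol positive, DMSO negative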

[7] = blockers of RIG-like receptor reporter activation – cell-based, Sendai virus stimulus, luciferase, 10K MLSCN set, TLR/RLR signaling modifier project, primary screen (AID 602276;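 active = inhibition at or above 50% at 10 µM; inactive = inhibition below 50%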;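 also: firefly luciferase from ISG56 promoter only with Renilla not read in this screen; 0% = Sendai virus plus DMSO and 100% = medium plus DMSO without virus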); conditions: HEK293 RL24 IRF3 luciferase reporter, at 10 µM, stronger effect = higher value
[8] = TLR3 IRF3 reporter activation blockers – cell-based, poly I:C stimulus, luciferase, 10K MLSCN set, primary screen (AID 602277); conditions: HEK293-TLR3 RL24 IRF3 luciferase reporter, at 10 µM, stronger effect = higher value

Muscarinic acetylcholine receptor M4 (Homo sapiens), sequence (P08173 whole entry, looked up): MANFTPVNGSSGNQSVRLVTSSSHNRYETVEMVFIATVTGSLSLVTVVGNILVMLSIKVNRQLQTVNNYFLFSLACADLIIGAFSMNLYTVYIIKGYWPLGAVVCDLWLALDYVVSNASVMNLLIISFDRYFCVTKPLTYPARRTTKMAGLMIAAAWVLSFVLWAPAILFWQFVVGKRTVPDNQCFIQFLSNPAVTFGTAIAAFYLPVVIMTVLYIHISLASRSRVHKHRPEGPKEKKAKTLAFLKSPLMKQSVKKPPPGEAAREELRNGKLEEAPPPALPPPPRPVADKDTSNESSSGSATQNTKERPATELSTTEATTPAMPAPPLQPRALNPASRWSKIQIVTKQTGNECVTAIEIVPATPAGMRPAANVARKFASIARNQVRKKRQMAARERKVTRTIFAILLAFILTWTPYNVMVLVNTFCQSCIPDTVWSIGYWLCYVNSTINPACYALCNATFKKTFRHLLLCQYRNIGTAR
Voltage-gated potassium channel subunit beta-2 (Rattus norvegicus), sequence (P62483 whole entry, looked up): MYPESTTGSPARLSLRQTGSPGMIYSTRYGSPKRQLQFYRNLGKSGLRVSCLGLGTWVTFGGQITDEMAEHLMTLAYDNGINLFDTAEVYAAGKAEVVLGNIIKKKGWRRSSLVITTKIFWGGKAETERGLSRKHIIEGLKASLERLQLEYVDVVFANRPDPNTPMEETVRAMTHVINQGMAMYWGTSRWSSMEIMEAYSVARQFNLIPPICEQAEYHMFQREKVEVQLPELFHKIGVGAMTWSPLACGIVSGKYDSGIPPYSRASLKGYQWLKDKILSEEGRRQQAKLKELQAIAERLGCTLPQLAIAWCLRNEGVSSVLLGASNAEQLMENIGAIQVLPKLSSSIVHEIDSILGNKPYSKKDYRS

Structure (SMILES)	cell count [1]	inhibition [1]	inhibition of aggregation [2]	nuclei count [2] [%]	inhibition [3]	nuclei count [3] [%]	fluorescence slope [4]	NADPH fluorescence slope [5]	fluorescence slope [6]	inhibition [7]	inhibition [8]
CC1(C)CC(=O)c2cc(OCC(=O)NCCCN3CCN(c4ccccc4F)CC3)ccc2O1	398	5.8% (inactive)	-2% (inactive)	91.6	-156% (inactive)	103	-0.366 (inactive)	3e-05 (inactive)	0.00645 (inactive)	9.74% (inactive)	2.15% (inactive)
CCOC(=O)c1[nH]nc(-c2c(O)cc(C)cc2O)c1-c1csc(C)n1	495	-16.3% (inactive)	-2.1% (inactive)	87.5	56.2% (inactive)	61.3	-0.453 (inactive)	-0.000313 (inactive)	0.00535 (inactive)	-7.71% (inactive)	-0.807% (inactive)
COc1ccccc1NC(=O)c1ccc(NC(=O)CSc2nnnn2C)cc1	253	-3.2% (inactive)	-0.5% (inactive)	85.1	-63% (inactive)	100	-0.385 (inactive)	-7.2e-05 (inactive)	0.00533 (inactive)	12.1% (inactive)	25.6% (inactive)
COc1ccc(OC)c(S(=O)(=O)Nc2ccc(C(N)=O)cc2)c1	684	-2.6% (inactive)	-13.7% (inactive)	107	-57% (inactive)	113	-0.519 (inactive)	-0.000185 (inactive)	0.00432 (inactive)	18.4% (inactive)	23.9% (inactive)
COc1ccc(N2C(=O)CC(N3CCN(S(=O)(=O)c4c(F)cccc4F)CC3)C2=O)cc1OC (stereo not drawn)	418	-6.6% (inactive)	1% (inactive)	99.7	-20.1% (inactive)	112	-0.572 (inactive)	-1.2e-05 (inactive)	0.00422 (inactive)	9.5% (inactive)	12.6% (inactive)
COc1ccc(S(=O)(=O)N2CCN(C3CCCCCCC3)CC2)cc1	360	2% (inactive)	5.1% (inactive)	105	-8.4% (inactive)	108	-0.533 (inactive)	-5.6e-05 (inactive)	0.00334 (inactive)	16.2% (inactive)	24.3% (inactive)
Cc1ccc(C)c(S(=O)(=O)NCc2ccc(C(=O)N3CCN(C)CC3)cc2)c1	328	1.1% (inactive)	27.1% (inactive)	105	-101% (inactive)	106	-0.332 (inactive)	-4.8e-05 (inactive)	0.00527 (inactive)	3.27% (inactive)	19.6% (inactive)
COc1ccc(-c2noc(CN3C(=O)c4ccccc4C3=O)n2)cc1	551	8.9% (inactive)	4.4% (inactive)	90.5	-19.9% (inactive)	108	-0.551 (inactive)	-4.8e-05 (inactive)	0.00296 (inactive)	0.341% (inactive)	-2.38% (inactive)
CCOC(=O)N1CCC(NC(=O)CCc2c(C)nc3c(c(C)nn3C(C)(C)C)c2C)CC1	650	2.6% (inactive)	7.1% (inactive)	138	-8.7% (inactive)	106	-0.397 (inactive)	3.3e-05 (inactive)	0.00517 (inactive)	11% (inactive)	-3.64% (inactive)
O=C(CN1C(=O)NC2(CCCCCC2)C1=O)N1CCC(Cc2ccccc2)CC1	444	2.9% (inactive)	-3.9% (inactive)	99.8	-38.1% (inactive)	104	-0.366 (inactive)	2.2e-05 (inactive)	0.00581 (inactive)	0.617% (inactive)	15.9% (inactive)
CCOc1ccc(-n2c(=O)cc(N3CCN(c4ccccc4)CC3)[nH]c2=O)cc1	542	-4.4% (inactive)	-3.5% (inactive)	87.1	-40.5% (inactive)	108	-0.411 (inactive)	-1.6e-05 (inactive)	0.00553 (inactive)	12.1% (inactive)	11.2% (inactive)
O=C(CS(=O)(=O)Cc1ccccc1)Nc1nc2ccccc2s1	425	-4% (inactive)	8.1% (inactive)	82.8	13.1% (inactive)	97	-0.487 (inactive)	-3.1e-05 (inactive)	0.00544 (inactive)	10.2% (inactive)	23.6% (inactive)
CN1C(=O)NC(NC(=O)C2CCCCC2)(C(F)(F)F)C1=O (stereo not drawn)	650	1.4% (inactive)	0.6% (inactive)	97.1	3.3% (inactive)	99.5	-0.579 (inactive)	-2.4e-05 (inactive)	0.0049 (inactive)	17% (inactive)	17.5% (inactive)
COc1ccc(CNC(=O)Cn2nc(C(F)(F)F)c3c2CCC3)cc1	620	-13.3% (inactive)	-8% (inactive)	103	-56.6% (inactive)	116	-0.396 (inactive)	-9.3e-05 (inactive)	0.00662 (inactive)	6.68% (inactive)	19.7% (inactive)
COc1ccc(-c2cc(C(F)(F)F)nc(SCCC(=O)N3CCOCC3)n2)cc1	506	-6.7% (inactive)	-23.3% (inactive)	83.6	-59.7% (inactive)	133	-0.596 (inactive)	-1.1e-06 (inactive)	0.00462 (inactive)	16.4% (inactive)	-4.79% (inactive)
CN(CC(=O)Nc1ccccc1Cl)C(=O)COC(=O)CNC(=O)c1ccc(Br)o1	436	-13.1% (inactive)	-3.1% (inactive)	115	-13.8% (inactive)	107	-0.607 (inactive)	2.6e-05 (inactive)	0.00546 (inactive)	15.4% (inactive)	30.4% (inactive)
Cc1cccc(NC(=O)c2cc3n(n2)C(C(F)(F)F)CC(c2ccc4c(c2)OCO4)N3)c1 (stereo not drawn)	555	-6.9% (inactive)	0.5% (inactive)	82.7	45.8% (inactive)	127	-0.546 (inactive)	-3.2e-05 (inactive)	0.00563 (inactive)	25.3% (inactive)	25.4% (inactive)
O=C(NCCN1CCOCC1)c1csc2c1CCCC2	643	-24.5% (inactive)	22.6% (inactive)	109	-109% (inactive)	116	-0.257 (inactive)	-1.1e-05 (inactive)	0.0063 (inactive)	12.1% (inactive)	2.09% (inactive)
COC(=O)c1c(N)nc(C)n1-c1ccc(OC)cc1	324	-9.2% (inactive)	32.1% (active)	70.1	2.7% (inactive)	103	-0.364 (inactive)	3e-05 (inactive)	0.00554 (inactive)	5.37% (inactive)	9.69% (inactive)
COc1ccc(CC(=O)NCc2ccccc2)cc1S(=O)(=O)N1CCOCC1	404	-3.1% (inactive)	-17.5% (inactive)	104	-26.1% (inactive)	110	-0.583 (inactive)	-1.6e-05 (inactive)	0.00498 (inactive)	18.6% (inactive)	21.9% (inactive)
CCCCN(CCCNC(=O)C1CCN(S(=O)(=O)CC)CC1)c1ccccc1	547	7.2% (inactive)	-2.7% (inactive)	130	-81.6% (inactive)	165	-0.441 (inactive)	2.9e-05 (inactive)	0.00466 (inactive)	8.2% (inactive)	25.8% (inactive)
Cc1ccc(-n2c(=O)[nH]c3c(C(N)=O)nc(CC(C)C)nc32)cc1	297	37.7% (active)	9.5% (inactive)	92.3	6.3% (inactive)	98.1	-0.536 (inactive)	-0.000117 (inactive)	0.00328 (inactive)	-2.4% (inactive)	8.27% (inactive)
CCOc1ccc(C(=O)Cc2ccc3oc(C(=O)O)cc3c2)c(O)c1	580	10.2% (inactive)	4.1% (inactive)	63.8	-3.3% (inactive)	97.5	-0.522 (inactive)	-4.9e-05 (inactive)	0.00668 (inactive)	16.4% (inactive)	22.3% (inactive)
CCOC(=O)C1CCCN(C(=O)c2ccc(CS(=O)(=O)Cc3ccccc3C)o2)C1 (stereo not drawn)	419	10.9% (inactive)	19.5% (inactive)	76.5	-57.8% (inactive)	93.9	-0.595 (inactive)	4.2e-06 (inactive)	0.00695 (inactive)	-2.6% (inactive)	5.13% (inactive)
CCN1CCN(CCCNC(=O)c2cn(CCOC)c(=O)c3c2c2ccccc2n3C)CC1	451	-6.3% (inactive)	5.8% (inactive)	103	-2.9% (inactive)	106	-0.569 (inactive)	-1.9e-06 (inactive)	0.00513 (inactive)	-6.82% (inactive)	0.455% (inactive)
COc1ccccc1NC(=O)N1c2ccc(F)cc2CCC1C (stereo not drawn)	407	-2.5% (inactive)	2.1% (inactive)	108	-58.6% (inactive)	111	-0.567 (inactive)	-5e-06 (inactive)	0.00635 (inactive)	16.7% (inactive)	24.1% (inactive)
CCCCOC(=O)Cn1c(=N)n(CCN2CCOCC2)c2ccccc21	488	4% (inactive)	7.9% (inactive)	91.9	-46.3% (inactive)	84.8	-0.354 (inactive)	-6.5e-05 (inactive)	0.00576 (inactive)	8.18% (inactive)	17.7% (inactive)
O=C1CC(c2cccc(Cl)c2)CC(O)=C1C=NCCCO (stereo not drawn)	498	-18.1% (inactive)	0.4% (inactive)	87.3	28.3% (inactive)	98.3	-0.393 (inactive)	4.1e-05 (inactive)	0.00604 (inactive)	16.7% (inactive)	20.9% (inactive)
